The source made the active and inactive calls. The rule behind the calls is not given here. Bounds are passed on as bounds.

In experiment [1] the target is T1, Monocarboxylate transporter 1 (Homo sapiens) (UniProt P53985).
T1 sequence (whole entry): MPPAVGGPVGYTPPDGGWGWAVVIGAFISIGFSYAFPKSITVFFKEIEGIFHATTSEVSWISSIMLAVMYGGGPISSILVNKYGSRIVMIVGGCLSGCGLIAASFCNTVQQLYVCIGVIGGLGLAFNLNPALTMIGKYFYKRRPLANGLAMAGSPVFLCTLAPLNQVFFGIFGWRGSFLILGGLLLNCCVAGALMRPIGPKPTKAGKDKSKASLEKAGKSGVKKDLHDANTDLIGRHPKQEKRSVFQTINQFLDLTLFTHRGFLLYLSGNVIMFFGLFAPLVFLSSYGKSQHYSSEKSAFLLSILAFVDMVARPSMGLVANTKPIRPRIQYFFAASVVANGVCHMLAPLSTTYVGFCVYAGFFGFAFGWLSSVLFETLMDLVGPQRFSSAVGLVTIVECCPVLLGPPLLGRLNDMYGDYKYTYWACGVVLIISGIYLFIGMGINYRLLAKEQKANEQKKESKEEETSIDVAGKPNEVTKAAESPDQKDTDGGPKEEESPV
Kind of experiment: Inhibition of MCT1 in human A673 cells assessed as reduction in BrPA-induced cytotoxicity at 10 nM by SRB assay. The format is cell-based. Put shortly: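 A-673 cells were grown in RPMI-1640 with 5% FBS. Test compound or AZD3965 was added 1 h before BrPA, with DMSO as the vehicle control. Viability was read by SRB staining after TCA fixation, with absorbance at 560 nm.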
(In SRB staining, fixed cells bind dye roughly in proportion to their protein.)

Experiment [2] has as its system A673. Kind of experiment: Growth inhibition of human A673 cells assessed as reduction in cell viability up to 10 uM after 48 hrs by SRB assay. The format is functional, cell-based. Put shortly: (§1)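 Cells were kept in RPMI-1640 with 5% FBS and 50 μg/mL gentamicin at 37 °C and 5% CO2, and plated at 4,000–6,000 cells/well to adhere overnight. Compounds in DMSO (0.5% v/v final) went to triplicate wells for 48 h. Cells were fixed with 10% TCA, and time-0 plates were fixed at dosing. SRB absorbance was read at 560 nm, with GI50 fitted by non-linear regression for each experiment.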

In experiment [3] the test system is A673. The experiment can be described thus: Growth inhibition of human A673 cells assessed as reduction in cell viability after 48 hrs by SRB assay. The format is functional. Particulars: A673, 48 h. Put shortly: as §1
Experiment [4] is described as follows: Growth inhibition of human SJCRH30 cells assessed as reduction in cell viability after 48 hrs by SRB assay. The format is functional. Put shortly:
as §1

Experiment [5] in a line: Growth inhibition of human D283 cells assessed as reduction in cell viability after 48 hrs by SRB assay. The format is functional. Particulars: D283, 48 h. Put shortly: (§2)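 Cells were grown in IMEM with 5% FBS and 25 μg/mL gentamicin at 37 °C and 5% CO2, then seeded at 4,000–6,000 cells/well overnight. DMSO solutions (0.5% v/v final) were added to triplicate wells for 48 h, and time-0 plates were fixed at addition. Fixation was with TCA; for D283, 20% TCA was added straight into the medium. SRB absorbance at 560 nm gave GI50 by non-linear regression.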

Experiment [6] has as its system Hep293TT. Kind of experiment: Growth inhibition of human Hep293TT cells assessed as reduction in cell viability after 48 hrs by SRB assay. The format is functional. Put shortly: as §1
The test system of experiment [7] is SK-ES1. Kind of experiment: Growth inhibition of human SK-ES-1 cells assessed as reduction in cell viability after 48 hrs by SRB assay. Particulars: SK-ES1, 48 h. The format is functional. Put shortly:
as §1

Experiment [8] relates to D341 cell line. Kind of experiment: Growth inhibition of human D341 cells assessed as reduction in cell viability after 48 hrs by SRB assay. The format is functional. The following applies: D341, 48 h. Put shortly: as §2
Experiment [9] deals with HCC1806. Kind of experiment: Growth inhibition of human HCC1806 cells assessed as reduction in cell viability up to 10 uM after 48 hrs by SRB assay. The format is functional, cell-based. Put shortly: as §1
In experiment [10] the test system is Daoy. The experiment can be described thus: Growth inhibition of human DaOY cells assessed as reduction in cell viability up to 10 uM after 48 hrs by SRB assay. The format is functional, cell-based. Put shortly: as §2
Experiment [11] deals with HCT-15. Kind of experiment: Cytotoxicity against human HCT15 cells assessed as reduction in cell viability. The format is functional, cell-based.
For experiment [12], the system named is HeLa. Kind of experiment: Cytotoxicity against human HeLa cells assessed as reduction in cell viability. The format is functional, cell-based.
The subject of experiment [13] is A2780. The experiment can be described thus: Cytotoxicity against human A2780 cells assessed as reduction in cell viability. The format is functional, cell-based.

Take `Cc1[nH]nc(C(F)(F)F)c1Cc1sc2c(c1C(=O)N1C[C@](C)(O)CO1)c(=O)n(C)c(=O)n2C(C)C`: in experiment [1], the inhibition result was “Active”. Also, the “growth inhibition (GI)” value in experiment [2] is “inactive”.
By GI50 is commonly meant the concentration giving 50% growth inhibition. Turning to `CCCC/C=C\CCCCCCCCCCCc1cc2cc(O)ccc2o1`, the GI50 is 190 nM in [3]; > 10000 nM in experiment [4]; 70 nM in experiment [5]; > 10000 nM in experiment [6]; 120 nM in [7]; 20 nM in [8]. Further, the “growth inhibition (GI)” value in [9] and in experiment [10] was “inactive” each time. The inhibition result in experiment [1] is “Active”.
Broadly, the IC50 is the concentration needed to halve the response being measured. In the case of `CCCC/C=C\CCCCCCCCCCC[C@@H]1C[C@]2(O)CC(=O)C[C@H](O1)[C@@H]2O`, the IC50 in experiment [11], in experiment [12] and in experiment [13] was 3000 to 30000 nM in each case.
`CCCC/C=C\CCCCCCCCCCC[C@H](O)Cc1cc(O)ccc1O`: the GI50 in [3] is 320 nM; in experiment [4], 120 nM; in experiment [5], 240 nM; in experiment [6] it was 700 nM.
In the case of `CCCC/C=C\CCCCCCCCC[C@H](O)C[C@]1(O)CC(=O)C=C[C@H]1O`, the GI50 in experiment [3] was 650 nM; in [4] it was 240 nM; in [5] it was 410 nM; in experiment [6] it was 500 nM.
As to `CCCC/C=C\CCCCCCCCC[C@H](O)Cc1cc(O)ccc1O`, the GI50 is 160 nM in experiment [3], 170 nM in [4], 80 nM in experiment [5] and 1020 nM in experiment [6].
In the same order, the values of `CCCC/C=C\CCCCCCCCCCC[C@H](O)C[C@]1(O)CC(=O)C=C[C@H]1O` are 580 nM, 180 nM, 400 nM and 390 nM.

The values are drawn from ChEMBL document CHEMBL4613254, “Using the Cancer Dependency Map to Identify the Mechanism of Action of a Cytotoxic Alkenyl Derivative from the Fruit of Choerospondias axillaris” (J Nat Prod, 2020).
